HEK293 NFkB inh – lowers PMA/ionomycin-induced NF-kB signal in HEK293 cells; HEK-293 NF-kB luciferase reporter, luminescence; inhibition, % at 3 µM; 0.21% of 62,000 active;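 active = inhibition above the mean of all tested compounds plus 3 SD, cut at about 40% in these data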;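 also: 0% = stimulated DMSO wells and 100% = 10 µM reference inhibitor 5653914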
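Timing: 1 h pretreatment, 16 h stimulation, 37 °C; system: HEK-293 cells with stable firefly luciferase reporter driven by four HIV NF-kB elements; doses: 3 µM once, 0.30% DMSO; measured by: luciferase luminescence; control set: DMSO and 10 µM reference inhibitor; repeats: single test; reagent: PMA plus ionomycin mix as NF-kB-activating stimulus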
AP ELISA ortho – alternative pathway complement inhibition, orthogonal assay; 0.08% of 62,000 active; inhibition, % at 5 µM; AID 1235; Human serum alternative complement pathway, LPS-coated ELISA, C3 deposition; tested in compound mixtures;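 active = inhibition above 30% in each of the two pooled mixtures holding the compound, so the lower value exceeds 30%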;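 also: 0% = serum in Mg-EGTA without compound and 100% = EDTA serum blank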
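Assay system: human serum alternative complement pathway, C3 deposition on LPS-coated wells; Dosing: 5 µM per compound in ten-compound mixtures; Detection: Anti-C3 ELISA, OD 450 nm; Buffer or medium: Mg2+-EGTA GVB++ buffer containing human serum at 1:15 dilution; Timing: 1 h at 37 °C; Replication: two different pools per compound.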
Her2 expr inh – inhibitors of human Her2 kinase expression; HER2 level % of control, % at 10 µM; P04626; SKBR-3 HER2 protein level, AlphaScreen, 18-24 h; stronger effect = lower value; 0.69% of 65,000 active;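 active = HER2 level under 5% of the carrier-only control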;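 also: 100% = DMSO carrier and 0% = 500 nM PU-H71 HSP90 inhibitor; lower value means stronger loss of Her2 protein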
Target sequence (P04626 whole entry, looked up): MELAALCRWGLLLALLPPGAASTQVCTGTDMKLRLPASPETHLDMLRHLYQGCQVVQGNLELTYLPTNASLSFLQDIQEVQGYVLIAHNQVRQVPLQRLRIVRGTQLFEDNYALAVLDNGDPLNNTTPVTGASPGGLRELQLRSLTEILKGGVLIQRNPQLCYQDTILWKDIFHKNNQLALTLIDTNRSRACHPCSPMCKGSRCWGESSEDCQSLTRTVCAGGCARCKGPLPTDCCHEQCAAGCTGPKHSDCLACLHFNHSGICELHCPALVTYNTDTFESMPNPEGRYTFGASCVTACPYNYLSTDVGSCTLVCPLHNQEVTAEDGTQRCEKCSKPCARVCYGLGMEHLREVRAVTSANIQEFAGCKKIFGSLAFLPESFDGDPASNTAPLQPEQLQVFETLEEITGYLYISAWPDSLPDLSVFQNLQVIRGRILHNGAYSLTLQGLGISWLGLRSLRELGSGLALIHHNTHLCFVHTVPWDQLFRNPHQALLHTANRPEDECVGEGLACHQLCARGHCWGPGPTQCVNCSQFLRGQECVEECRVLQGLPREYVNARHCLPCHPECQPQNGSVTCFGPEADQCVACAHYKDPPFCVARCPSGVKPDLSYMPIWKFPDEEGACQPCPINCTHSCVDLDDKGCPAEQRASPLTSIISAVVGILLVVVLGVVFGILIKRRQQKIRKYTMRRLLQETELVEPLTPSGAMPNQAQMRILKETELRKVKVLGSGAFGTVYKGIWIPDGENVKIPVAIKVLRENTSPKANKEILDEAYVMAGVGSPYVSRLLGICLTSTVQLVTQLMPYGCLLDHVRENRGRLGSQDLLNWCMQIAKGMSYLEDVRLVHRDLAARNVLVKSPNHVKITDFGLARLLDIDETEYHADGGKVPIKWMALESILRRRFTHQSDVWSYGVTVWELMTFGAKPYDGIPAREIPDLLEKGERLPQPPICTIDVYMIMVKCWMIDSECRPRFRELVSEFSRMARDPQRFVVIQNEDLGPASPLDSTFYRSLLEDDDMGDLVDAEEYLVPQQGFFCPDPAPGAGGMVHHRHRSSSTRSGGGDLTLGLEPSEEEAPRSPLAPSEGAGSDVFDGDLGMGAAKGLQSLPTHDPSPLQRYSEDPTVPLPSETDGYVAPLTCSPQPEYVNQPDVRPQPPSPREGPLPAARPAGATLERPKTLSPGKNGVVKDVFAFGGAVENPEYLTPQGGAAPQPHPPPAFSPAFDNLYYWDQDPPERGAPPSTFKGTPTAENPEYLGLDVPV
JNK3 inh – JNK3 (human) kinase inhibition. P53779. purified JNK3 kinase activity, HTS. inhibition, % at 8 µM. 0.61% of 60,000 active. AID 746; in the data active = inhibition above about 17%;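 also: 0% = DMSO and 100% = reference inhibitor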
Hsp90 inh – displaces geldanamycin probe from tumor Hsp90; P07900; NCI-N417 lysate Hsp90, Cy3B-geldanamycin FP displacement; inhibition, % at 30 µM; 0.35% of 64,000 active; AID 429;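 active = inhibition above 50%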;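 also: 0% = tracer plus lysate wells and 100% = tracer alone without lysate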
Jurkat tox 60K – reduces viability or proliferation of Jurkat cells | inhibition, % at 4 µM | Jurkat E6.1 viability, ATP luminescence, 48 h | AID 463 | 1.2% of 56,000 active;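 active = inhibition above the mean inhibition of all tested compounds plus 3 SD, cut at about 28% in these data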
An asterisk follows results filed as active; . = no result given. Only some compounds are listed: those with a hit (about 2.5% of all), similar ones and a draw of the others.

SMILES | HEK293 NFkB inh | AP ELISA ortho | Her2 expr inh | JNK3 inh | Hsp90 inh | Jurkat tox 60K
O=C(CSc1ccc2nnc(-c3ccccn3)n2n1)NCc1ccc2c(c1)OCO2 | 1.0 | 1.0 | 84.2 | 2.0 | -2.7 | 0.5
O=C(Nc1nc(-c2ccccc2)cs1)C1CCCCN1S(=O)(=O)c1ccccc1 (stereo unspecified) | 14.6 | 8.5 | 108.4 | -7.1 | -5.8 | 12.2
Cc1nc(SCc2nc3ccccc3[nH]2)c2oc3ccccc3c2n1 | 12.7 | 2.0 | 57.1 | 7.9 | 0.6 | 0.1
CCOC(=O)c1c(-c2cccs2)csc1NC(=O)c1ccco1 | 13.4 | -2.8 | -28.0* | 1.5 | -3.6 | -5.0
COc1cccc(OCc2nc3ncc(Br)cc3[nH]2)c1 | 25.0 | 10.5 | 83.7 | 12.0 | -4.2 | 64.6*
CCCCCCCCCC(=O)NC(CN1CCOCC1)[C@H](O)c1ccccc1 (stereo partly specified) | . | . | . | . | -0.1 | .
CN1Cc2cc(C(=O)c3cc(Cl)cc(CSc4ncccn4)c3O)cnc2NC1=O | 33.1 | 18.1 | 68.9 | 1.7 | -21.1 | 98.0*
O=C(CCN1CCC(c2ccccc2)C1)c1cccs1 (stereo unspecified) | 3.2 | -10.2 | -45.2* | -11.0 | -0.6 | -2.4
CCN(c1ccccc1)S(=O)(=O)c1ccc(Oc2ccc(-n3ccnc3)cc2)nc1 | 98.3* | 8.1 | 77.4 | -7.0 | 1.2 | 13.2
Cc1cc(-n2c(C)cc(C(=O)CSc3ncnc4ccccc34)c2C)no1 | 40.5* | -0.9 | 81.0 | . | . | .
CN(C)CCNC(=O)COc1cccc(Cl)c1 | 4.9 | 11.4 | 90.8 | -1.8 | 0.3 | 1.1
COC(=O)c1ccc2c(c1)SC1=C(CCCC1=O)N2 | 11.8 | 3.2 | 84.3 | -25.0 | 84.6* | -0.1
CN(CC1CCCO1)S(=O)(=O)c1ccc(C(=O)Nc2nc(-c3ccccn3)cs2)cc1 (stereo unspecified) | 11.9 | -1.5 | 78.8 | 1.8 | -3.2 | 52.5*
COCC(C)n1c(C)cc(C(=O)COC(=O)c2c(C)nn(-c3ccccc3)c2C)c1C (stereo unspecified) | 4.8 | 5.6 | 96.5 | 0.1 | -8.0 | -8.9
Cc1cc(NC(=O)c2cc(C3CC3)on2)no1 | -9.5 | 12.3 | 122.7 | 0.1 | -2.7 | -0.2
CNS(=O)(=O)c1cccc(C(=O)OCc2cc(Cl)cc3c2OCOC3)c1 | 24.2 | 6.3 | 99.4 | 1.6 | -0.1 | 2.3
CCCCOc1ccc(OCCCC)c2c1NC1(N2)C(=O)N(C(C)=O)c2ccccc21 | 10.1 | 2.3 | 93.0 | 0.2 | 0.4 | 0.7
Cc1noc(C(=O)Nc2ccc3c(c2)OCO3)c1Cl | -12.3 | 1.6 | 97.8 | -1.0 | 60.3* | 1.7
COc1cc(NCCCC(C)O)c2ncccc2c1 (stereo unspecified) | . | . | . | . | 1.3 | .
COC(=O)c1ccc(CN2CCN(Cc3ccc(C(=O)OC)o3)CC2)o1 | 16.5 | 18.3 | 97.6 | -1.7 | -2.8 | 2.4
CN1C(=O)C2(C(C#N)=C(N)Oc3c2oc(CO)cc3=O)c2ccccc21 (stereo unspecified) | 8.1 | -14.1 | 107.0 | -4.7 | -17.1 | -3.6
NC(=O)c1cc(Br)cc2c3c([nH]c12)CCCC3 | 10.7 | 4.5 | 31.1 | 54.9* | -4.2 | 9.4
O=C(Cc1cccs1)N1CCCC(c2nc3c(nnn3Cc3ccccc3Cl)c(=O)[nH]2)C1 (stereo unspecified) | 13.0 | -1.0 | 102.9 | -4.9 | -7.2 | -0.2
Cc1nn(-c2ccccn2)c(C)c1Oc1ccccc1O | 10.0 | 12.7 | 70.3 | -0.2 | -2.1 | -0.8
COc1ccc(C2=NOC(C(=O)NCc3ccccc3)C2)cc1 (stereo unspecified) | 23.3 | 18.7 | 102.2 | 3.7 | 2.3 | 45.1*
SMILES | HEK293 NFkB inh | AP ELISA ortho | Her2 expr inh | JNK3 inh | Hsp90 inh | Jurkat tox 60K
O=C(CN1CCOc2ccccc21)N1CCN(c2cccc(Cl)c2)CC1 | 16.1 | 26.2 | 87.5 | -6.6 | -2.5 | 4.7
CC1CCCN(C(=O)CSc2nnc3n(C4CCCC4)c(=O)c4ccccc4n23)C1 (stereo unspecified) | 11.3 | 35.0* | 115.2 | 3.1 | -1.9 | 0.2
CN1CCc2c(cc(O)c(O)c2Cl)C(c2cccc(Cl)c2)C1 (stereo unspecified) | . | . | . | . | 81.0* | .
COc1cc(NCCCN)c2ncccc2c1 | . | . | . | . | -6.7 | .
O=C(c1ccccc1)c1nc[nH]c1C(=O)Nc1ccccn1 | -3.6 | -8.7 | 73.3 | 18.2* | -4.5 | 1.3
CCn1c(SCC(=O)NC(=O)Nc2ccc3c(c2)OCCO3)nnc1-c1cccs1 | 9.5 | -9.2 | 93.3 | -0.6 | -1.3 | 4.2
Cc1ccc(NC(=O)CNc2cccc(C)c2C)c(C)c1 | 4.5 | 9.7 | -27.6* | -3.5 | -2.5 | 3.5

High-throughput results from PubChem.
